High-throughput results deposited in PubChem BioAssay by several laboratories.
Sampled rows, rich in hits. Any-hit rate of the full collection: about 4.8%.
CSC inhib – cancer stem cell viability inhibitors, primary screen, luminescence. inhibition, % at 7.5 µM. actives 1.1% (n = 300,000). cancer stem cell-like cells viability; in the data active = inhibition above about 75%; tested in HMLE shEcad cells
Efflux pump mplx – inhibitors of Candida efflux pumps in yeast, primary screen, S. cerevisiae, Nile Red, multiplex. S. cerevisiae Candida pump triplex. inhibition, % at 10 µM. actives 0.44% (n = 330,000);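 active = plate passing quality check with inhibition over a set limit, or well fluorescence over plate mean plus 4 SD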;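 also: Nile Red retained in pooled yeast measured as flow cytometry median fluorescence; 0% = buffer negative control and 100% = Enniatin B positive control; higher means more Nile Red kept so more efflux inhibition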
SUMO Mot1 rescue – yeast Mot1-301 growth rescue at high temperature, primary screen, SUMOylation pathway inhibitor project, S. cerevisiae, ATP luminescence, 38.5C; S. cerevisiae Mot1-301 growth rescue; percent above DMSO median, 100 means doubled; growth rescue, % at 18.8 µM; actives 1% (n = 320,000); AID 2716, 2010;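 active = every valid replicate shows activation above 250% relative to neutral control wells; inactive = the rest, any valid replicate at or below 250%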;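 also: OY570 slx delta 5 strain wells were the positive control but not used for scaling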
T cruzi repl – inhibitors of intracellular T. cruzi growth, primary screen, luminescence, NIH3T3 host cells. T. cruzi beta-gal in NIH3T3, 90 h. inhibition, % (test concentration not listed). actives 1.4% (n = 300,000). AID 1885, 2009;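 active = mean inhibition across valid replicates above about 55%, limit read from the data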;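 also: signal also drops with host cell toxicity which is not excluded here; 0% = plate median of DMSO wells and 100% = zero luminescence signal; higher percent means less beta-gal luminescence so fewer parasites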
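System – NIH/3T3 host cells with β-galactosidase reporter T. cruzi · Doses – single 50 nL compound addition per well in DMSO · Reagent – 5000 T. cruzi trypomastigotes/well · Medium – Low-serum DMEM with 2% FBS · Timing – ≥90 h infection period, 3 h prior cell attachment · Evaluation – parasite load inhibition, % · Technique – GalScreen luminescence, 60 min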
Beta cell apopt – inhibitors of cytokine-induced beta cell apoptosis, primary screen, luminescence. INS-1E cytokine-induced death, ATP luminescence, 48 h; percent of positive-control rescue, neutral wells zero. protection from apoptosis, % (no concentration beside the values). actives 0.8% (n = 300,000);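 active = Every replicate reaches about 75%, or at least half do and their mean reaches it too, limit read from the data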;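 also: 0% = cytokine-treated negative control wells and 100% = positive control rescue; higher means more ATP so stronger rescue from cytokine killing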
WT yeast gro inh – growth inhibition of WT strain, primary screen, mitochondrial fusion inhibitor project, WT and mutant strains, chemical genetic; mitochondrial fusion phenotypic screen; inhibition, % at 10 µM; actives 2.1% (n = 190,000); AID 1362, 2008; in the data active = inhibition above about 58%; tested in S. cerevisiae
Mot1 SUMO dose – growth restoration of Mot1-301 yeast on galactose, dose response, SUMO pathway inhibitor project, whole organism, S. cerevisiae, ATP luminescence, cherry-picked samples. shares compounds with SUMO Mot1 rescue. S. cerevisiae Mot1-301 galactose growth, 24 h; -100 = growth of slx-deleted rescue strain. growth activity, percent, % at 42 µM. 2,300 tested, under 10 active. AID 493004, 2010;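 active = Signal drops as the depositor expects, and the fitted half-maximal dose is no more than ten times the top valid tested dose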;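 also: more negative values mean stronger growth rescue toward the control strain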
Active calls of the source: *; ? = inconclusive; nt = no result shown; + = active, no number; ! = not confirmed by another sample.

SMILES	CSC inhib	Efflux pump mplx	SUMO Mot1 rescue	T cruzi repl	Beta cell apopt	WT yeast gro inh	Mot1 SUMO dose
Cc1nn(-c2ccccc2)c(C)c1NC(=O)COC(=O)Cc1ccccc1F	0	0	-10	-4	-5	nt	nt
CN(C/C=C/c1ccccc1[N+](=O)[O-])Cc1ccccc1	-14	0	372*	31	-2	nt	0
CCOc1ccc(Br)cc1CNCCN1CCOCC1	10	0	399*	-8	-5	-18	0
CCOc1ccc(-c2c(C(=O)N/N=C(\C)c3ccco3)nnn2-c2nonc2N)cc1	-16	0	4	16	-1	nt	nt
CCOC(=O)Cc1csc(NC(=O)NC2(C(F)(F)F)Oc3ccccc3O2)n1	11	0	770*	-21	-7	7	0
CCOc1ccccc1NCc1cc(=O)oc2cc(C)c(O)cc12	3	0	19	40	9	nt	nt
CON(C)c1nc(OCC#N)nc(N(C)C)n1	-7	0	0	-10	-3	4	nt
O=C(N/N=C/c1ccccn1)c1cccs1	8	0	-19	-10	4	-2	nt
CCCCCCCCCCOC(=O)Cn1c(COc2ccc(OC)cc2)[n+](C)c2ccccc21	103*!	0	563*!	29	114*	nt	-2
COc1ccc(OCC(=O)NC(=O)c2ccccc2OC)c([N+](=O)[O-])c1	0	0	14	-9	-3	nt	nt
CSc1nnc2c3cc(F)ccc3n(Cc3ccccc3)c2n1	nt	0	-28	-21	2	nt	nt
O=C(Nc1ccc([N+](=O)[O-])cn1)C1CC1	-13	0	573*	6	-3	22	1
COc1cccc(C2C(C(C)=O)=C(O)C(=O)N2CCc2c[nH]c3ccccc23)c1 (stereo not given)	-3	0	604*	9	-2	-1	0
COc1cc(S(=O)(=O)N2CCN(c3ccccc3)CC2)ccc1F	8	0	647*	-9	-14	15	0
COC(=O)C(NC(C)=O)(Nc1nc2ccc(S(C)(=O)=O)cc2s1)C(F)(F)F (stereo not given)	-6	0	+	-1	nt	-12	1
Cc1ccc(C(C(=O)Nc2ccc3c(c2)OCO3)N(C)C(=O)Cc2c[nH]c3ccccc23)cc1 (stereo not given)	2	0	756*	34	4	30	0
COc1ccccc1NC(=O)COC(=O)C1C2CC3OC(=O)C1C3C2 (stereo not given)	-9	0	597	3	-1	nt	nt
O=C(Cn1cnc2ccccc21)Nc1cccc(S(=O)(=O)N2CCCC2)c1	0	0	-10	nt	16	nt	nt
COc1cccc(C2/C(=C(/O)c3ccccc3)C(=O)C(=O)N2Cc2ccco2)c1 (stereo not given)	-3	0	497*	-3	-10	nt	0
CC1=CS(=O)(=O)CC1Sc1ncn[nH]1 (stereo not given)	-4	0	557*	-3	-3	0	-1
CS(=O)(=O)c1ccc(Cl)c(NC(=O)c2ccc3ccccc3c2)c1	-6	0	+	22	-3	-17	0
c1ccc(CCCc2nc(-c3cccnc3)no2)cc1	0	0	628*	0	-10	nt	0
O=C(CCSc1nnnn1-c1ccccc1)N1CCOCC1	9	0	688*	-6	-3	-22	1
COc1ccc(Cl)cc1N(CC(=O)NCC(C)C)S(=O)(=O)c1ccc(C)c([N+](=O)[O-])c1	-17	0	-16	21	2	-3	nt
O=C(CCC1CCCCC1)Nc1ccccc1C(=O)N1CCOCC1	-2	0	1	-6	-2	7	nt
SMILES	CSC inhib	Efflux pump mplx	SUMO Mot1 rescue	T cruzi repl	Beta cell apopt	WT yeast gro inh	Mot1 SUMO dose
O=C(c1ccc(C#CC2(O)CCCCC2)cc1)N1CCN(Cc2ccccc2)CC1	-5	0	-10	13	-1	9	nt
OCCc1c[nH]c2cc(F)ccc12	-4	0	566*	-12	-6	nt	0
Cc1ccccc1-c1nc2ccc(Cl)cc2c(=O)n1O	8	0	613*	-6	-5	nt	-1
CC(NS(=O)(=O)OCC(Cl)(Cl)Cl)c1ccc(C(C)(C)C)cc1 (stereo not given)	?	0	-18	28	9	nt	nt
O=C(Nc1ccc(Cl)cc1)N1CCC(c2nc(-c3ccc(F)cc3)no2)CC1	-1	0	+	?	12	37	0
CCc1cc2c(=O)c(-c3nc4ccccc4n3C)c(C)oc2c(CN2CCOCC2)c1O	0	0	520*	-4	1	14	-1
CCOC(=O)Cn1c(=O)c(F)cn(Cc2ccc(OC)c([N+](=O)[O-])c2)c1=O	nt	0	45	-9	nt	nt	nt
CCN1CCN(C(c2ccc(OC)cc2)C(O)C(=O)c2c[nH]c3ccccc23)CC1 (stereo not given)	-9	0	nt	-9	-1	-4	nt
COc1ccccc1N(CC(=O)N1CCOCC1)S(C)(=O)=O	-3	0	2	0	-6	nt	nt
O=CN1CCN(S(=O)(=O)c2ccc(S(=O)(=O)NC3CCCCC3)cc2)CC1	-1	0	32	5	nt	nt	nt
CCC(=O)N(Cc1ccc2c(c1)OCO2)Cc1cc2cc(OC)ccc2[nH]c1=O	-9	0	376*	-1	0	nt	1
CCOc1ccc(/C=N/NC(=O)c2ccc(CSc3nc4ccccc4[nH]3)cc2)cc1	35	0	508*	6	-1	-16	0
COc1ccc(-c2cc(C(F)(F)F)n3ncc(C(=O)O)c3n2)cc1OC	-18	0	367*	-7	-2	3	0
CCN(Cc1ccccc1)C(=O)Cn1cc(S(=O)(=O)NC)c(S(=O)(=O)NC)c1	-11	0	3	-1	-3	nt	nt
CCOC(=O)c1sc2ncnc(N3CCN(c4ccc(OC)cc4)CC3)c2c1C	25	0	623*	25	2	32	1
COc1ccccc1CNC(=O)C1CCC(=O)N1C(C)C (stereo not given)	-6	0	595*	-3	-10	nt	0
COc1cccc(N2CCN(C3CCCC(C)C3)CC2)c1 (stereo not given)	nt	-1	676*	-1	2	-22	0
O=c1cc(-c2ccccc2)[nH]n2cnnc12	-11	0	-6	-3	3	nt	nt
